Compound activity: PubChem BioAssay, Broad Institute
N-glyco inh: increase of ERlucT glycosylation luciferase signal, primary screen, N-linked glycosylation inhibitor project, D54 ERlucT cells, luminescence, set 2; hit rate 0.23% among 360,000; AID 588692, 2011; reporter increase, % at 12.5 µM; D54 ERlucT glycosylation luciferase reporter, 24 h; percent of 100 nM tunicamycin response;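 active means mean luciferase reporter signal, scaled so untreated is 0 and the glycosylation-blocking control 100, at or above a set limit in every replicate; inconclusive means mean reaches the limit but not every replicate does; inactive means mean below the limit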;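 further: luciferase carries N-glycosylation sites so blocking glycosylation raises the light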
PglD inh: C. jejuni PglD acetyltransferase inhibitors, primary screen, biochemical, DTNB colorimetric, single point; UDP-N-acetylbacillosamine N-acetyltransferase PglD (Campylobacter jejuni); purified PglD enzyme, DTNB colorimetric CoA detection; inhibition, % at 12.5 µM; hit rate 0.098% among 360,000; AID 602405, 2012; in the data active means inhibition above about 16%, passing the limit was not always enough; inconclusive means no clear call, values can overlap the other calls
Rtt109 HAT inh: inhibitors of C. albicans Rtt109/Vps75 HAT, primary screen, biochemical, ThioGlo CoA-SH fluorescence, plate reader. inhibition, % at 34.9 µM. purified Rtt109/Vps75, 4 h. Histone acetyltransferase RTT109 (Candida albicans (strain SC5314 / ATCC MYA-2876)), …. hit rate 0.16% among 330,000;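 active means inhibition of at least 50% in every replicate; inconclusive means best replicate reaches 50% inhibition but some replicates fall short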
Target sequence (Q5AAJ8 whole entry, looked up): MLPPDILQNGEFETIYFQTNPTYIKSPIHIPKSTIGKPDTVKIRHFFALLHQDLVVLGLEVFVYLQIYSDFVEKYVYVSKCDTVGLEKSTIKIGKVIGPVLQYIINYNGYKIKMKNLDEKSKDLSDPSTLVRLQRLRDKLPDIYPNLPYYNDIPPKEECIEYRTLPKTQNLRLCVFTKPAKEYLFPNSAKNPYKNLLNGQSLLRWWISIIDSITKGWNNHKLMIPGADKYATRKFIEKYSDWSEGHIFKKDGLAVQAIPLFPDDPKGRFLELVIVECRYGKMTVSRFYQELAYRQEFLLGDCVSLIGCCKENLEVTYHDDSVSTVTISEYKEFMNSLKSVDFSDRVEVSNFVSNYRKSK
SR-BI DiI-HDL act: activators of SR-BI mediated DiI-HDL uptake, primary screen, ldlA[mSR-BI] CHO cells, DiI fluorescence; 3 h; 100 = double the neutral-control signal; activation, % at 12.5 µM; hit rate 0.096% among 320,000; AID 504775, 2011;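 active means mean replicate activation of at least 60% and every replicate at or above 60%; inconclusive means mean or all-replicate condition met, but not both; inactive means mean below 60% and not all replicates reaching 60%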
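Assay system: CHO ldlA[mSR-BI] cells, LDL receptor-null, SR-BI overexpressing; medium: Ham's F12 with 0.5% BSA, HEPES 25 mM, pH 7.4; also added: DiI-HDL 10 µg/mL; timing: 3 h uptake period with compound, 37 °C; signal: DiI fluorescence, bottom read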
SR-BI HDL uptake: inhibitors of SR-BI mediated HDL lipid uptake, primary screen, ldlA[mSR-BI] cells, fluorescence, single point; inhibition, % at 12.5 µM; ldlA[mSR-BI] CHO cells, DiI-HDL uptake fluorescence, 3 h; AID 488896, 2010; hit rate 0.96% among 320,000; Scavenger receptor class B member 1 (Mus musculus), Q61009;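 active means mean replicate inhibition of at least 70% and a set share of replicates each scoring 70 or more; inconclusive means meets just one of the two criteria; inactive means fails both criteria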
Env fusion inh: inhibitors of HIV-1 Env-driven cell-cell fusion, primary screen, HeLa-JRFL effector, CEM21 target cells, luciferase. AID 651610, 2012. hit rate 1.1% among 360,000. inhibition, % at 12.3 µM;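 active means mean replicate inhibition score of at least 50 and every replicate individually at or above 50; inconclusive means only one of the two criteria met; inactive means mean below 50 and not all replicates reaching 50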
Hits are given with their value; n = inactive; u = inconclusive; x = no result shown; ! = a repeat was not active; [ ] = another dose, or the depositor's remark. Hits are enriched below; roughly 1.9% of the tested compounds scored in any of these assays.

SMILES	N-glyco inh	PglD inh	Rtt109 HAT inh	SR-BI DiI-HDL act	SR-BI HDL uptake	Env fusion inh
COc1cccc(S(=O)(=O)N(C)C[C@@H]2OCc3ccccc3-c3c(n(C)c4ccccc34)C(=O)N([C@@H](C)CO)C[C@@H]2C)c1	x	n	x	x	x	60.2[16.7 µM]
FC(F)(F)COc1nc(N2CCOCC2)nc(N(c2ccccc2)c2ccccc2)n1	n	n	n	n	n	76
C[C@H](CO)N1C[C@H](C)[C@H](CN(C)C(=O)Nc2ccc(C(F)(F)F)cc2)OCCCC[C@H](C)Oc2ccc(NC(=O)Nc3ccc(C(F)(F)F)cc3)cc2C1=O	x	n	x	x	x	u
O=[N+]([O-])c1ccc(O)c(N=Cc2sc3ccccc3c2O)c1	n	n	n	n	124	n
O=C(N/N=C/c1cc(Br)ccc1O)c1ccccc1Cl	n	n	n	n	84.2	n
CC(CNC(=O)[C@H]1O[C@@H](n2cnc3c(=O)[nH]c(N)nc32)[C@H](O)[C@@H]1O)c1ccccc1 (some centres undefined)	x	x	x	x	x	n
O=C(N/N=C/c1sc(N2CCOCC2)nc1-c1ccccc1)c1ccccc1Cl	n	n	n	n	82.6	n
Nc1c(Cl)cc2c(c1Oc1ccccc1)C(=O)c1ccccc1C2=O	n	n	x	n	n	125.2
N#CC(C#N)=C(Nc1ccc(F)cc1)SCc1cccc(Br)c1	n	n	n	n	n	65
CNc1nc(-c2ccc3c(c2)CCN3C(=O)c2ccccc2F)cs1	n	x	n	n	n	n
O=c1cc(-c2ccccc2)oc2cc(O)c(O)c(O)c12	n	n	n	n	n	x
Nc1nonc1C(=O)NCCNCc1ccccc1OCc1ccccc1F	n	n	n	n	n	n
O=C(Cc1cccc2ccccc12)NCC(=O)N1CCN(CC(=O)Nc2ccc(F)cc2)CC1	n	n	x	x	x	65
O=C(c1ccc(F)cc1)C1CCN(CCCn2c(=O)[nH]c3ccccc32)CC1	x	x	x	x	x	n
S=C1Nc2ccccc2CS1	n	n	x	x	x	n
CC(C)(C)C(=O)Nc1cccc(-c2nc3ccccc3[nH]2)c1	n	n	n	n	n	x
CN(C(=O)c1cccc(NC(=O)Cc2cccc(NC(=O)C3CCCN(C(=O)C4CCC4)C3)c2)c1)C1CCC1 (centres undefined)	n	n	n	n	n	85
O=C(N/N=C/c1ccc[nH]1)c1sc2ccccc2c1Cl	n	n	n	n	74.9	n
O=C(NCCNC(=O)c1cc(OCC(F)(F)F)ccc1OCC(F)(F)F)Nc1cccc(C(F)(F)F)c1	n	n	n	n	n	84.1
Cc1ncc(CO)c(/C=N/NC(=O)c2ccc(O)cc2)c1O	n	n	n	n	n	n
CCOC(=O)c1sc(NC(=O)Nc2ccc(Cl)cc2)cc1C	n	n	n	n	76	74
CC1CCCCC1N(C)C1CCN(C(=O)CNC(=O)/C=C/c2cccc(Cl)c2)CC1 (centres undefined)	n	n	51.3	n	n	n
COc1ccc(S(=O)(=O)Nc2ccc3c(c2)CC(=O)N([C@@H](C)CO)C[C@@H](C)[C@H](CN(C)Cc2ccc(C(F)(F)F)cc2)O3)cc1	x	n	x	x	x	72.7[16.7 µM]
CCOc1ccc(NC(=O)CN(C)C(=O)c2ccccc2OCCOc2ccccc2)cc1OCC	n	n	n	n	82.1	n
O=C(N/N=C/c1ccc([N+](=O)[O-])o1)c1cc(-c2ccc(-c3ccccc3)cc2)nc2ccccc12	n	x	n	n	118.5	n
SMILES	N-glyco inh	PglD inh	Rtt109 HAT inh	SR-BI DiI-HDL act	SR-BI HDL uptake	Env fusion inh
O=C(N/N=C/c1ccccn1)c1cc(-c2ccncc2)nc2ccccc12	41.3	x	n	n	n	n
Cc1cc(C)nc(NC(=O)/C=C/c2cccs2)c1	n	n	n	n	n	x
O=C(Cc1ccc(F)cc1)Nc1cccc2cccnc12	n	n	63	n	n	n
C=CCc1c(C)nc(-c2ccccc2)nc1N/N=C/c1ccccc1	n	x	n	n	n	n
COc1ccccc1OCC(=O)N/N=C/C=C/c1ccc([N+](=O)[O-])o1	58	n	n	n	n	n
COc1ccc(OCC(O)CNC(C)c2ccccc2)cc1 (centres undefined)	n	n	n	x	x	n
Cc1ccccc1COC[C@H](CC(C)C)N1CCN(C(=O)c2cccc(C(F)(F)F)c2)CCC1=O	n	n	n	n	n	72.0
COc1ccc(S(=O)(=O)N(C)C[C@H]2Oc3cc(C4=CCCC4)ccc3S(=O)(=O)N([C@@H](C)CO)C[C@H]2C)cc1	x	n	x	x	x	69[16.7 µM]
O=C1N[C@@H](Cc2ccccc2)COCc2cn(nn2)CC[C@H]1Cc1ccccc1	x	x	x	x	x	n
Cc1ccc(NC(=O)c2ccc(OCc3c(C)noc3C)cc2)cc1C	n	n	n	n	89.2	n
COc1ccc(OC)c(Nc2nc(=O)c3cccnc3s2)c1	n	x	112	n	n	x
Cc1noc(C)c1NC(=O)Nc1ccc2c(c1)CC(=O)N([C@@H](C)CO)C[C@H](C)[C@@H](CN(C)Cc1ccc(Oc3ccccc3)cc1)O2	x	n	x	x	x	n
CC1(C(=O)NCc2ccco2)Cc2c(-c3cccc(C(N)=O)c3)ccnc2O1 (centres undefined)	37.6	n	x	x	x	n
COc1cccc(S(=O)(=O)N[C@H]2CC[C@@H](CCn3cc(-c4ccc(F)cc4)nn3)O[C@H]2CO)c1	x	n	x	x	x	n
C[C@@H]1CCCCO[C@@H](CN(C)Cc2ccncc2)[C@H](C)CN([C@H](C)CO)C(=O)c2cc(NC(=O)c3ccccc3)ccc2O1	x	n	x	x	x	n
O=C([C@H]1[C@H](CO)[C@H]2Cn3c(ccc(-c4ccncc4)c3=O)[C@@H]1N2Cc1cccnc1)N1CCOCC1	x	n	x	x	x	x
O=c1[nH]c2ccccc2c(O)c1O	n	32	176	n	n	x
CC(C)CC(NC(=O)c1ccc(Cl)cc1)C(=O)OCC(=O)c1ccc2c(c1)NC(=O)CO2 (centres undefined)	60.2	n	n	n	n	x
Cc1cc(N)c2cc(NC(=O)/C=C/c3ccccc3Cl)ccc2n1	n	n	90	x	x	x
